Values after ≈ are worked out from the molar mass of the structure shown. Active and inactive are the calls of the source. No cut-off for these calls is given here.
Legend:
Enterococcus faecium [1] = test: Antibacterial activity against Enterococcus faecium C68 assessed as bacterial growth inhibition after 16-20 hrs by broth microdilution method; format: functional
Method in brief: (§1)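 CLSI broth microdilution in cation-adjusted Mueller Hinton II broth, triplicate. Cultures grown to OD600 about 0.60-0.80, diluted 100-fold; final inoculum 5×10^5 CFU/mL. Compounds from 5 mg/mL DMSO stock diluted in medium, final 2% (v/v) DMSO plus 0.25% (v/v) glacial acetic acid. Incubated 35 °C, 16-20 h, then MIC read.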

Enterococcus faecium [2] = test: Antibacterial activity against vancomycin and teicoplanin-resistant Enterococcus faecium ATCC 700221 isolated from human faeces assessed as bacterial growth inhibition after 16-20 hrs by broth microdilution method; format: functional; conditions: ATCC 700221, Feces
Method in brief: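 Broth microdilution in cation-adjusted Mueller Hinton II broth, run to CLSI method, triplicate. Cells grown to OD600 ~0.60-0.80, diluted 100-fold; final inoculum 5×10^5 CFU/mL. Compounds from 5 mg/mL DMSO stocks diluted in medium, final 2% (v/v) DMSO plus 0.25% (v/v) glacial acetic acid. Incubated 35 °C for 16-20 h, then MIC read.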

Enterococcus faecium [3] = test: Antibacterial activity against Enterococcus faecium C38 assessed as bacterial growth inhibition after 16-20 hrs by broth microdilution method; format: functional; method in brief: as §1
[4] = Apparent intrinsic clearance in human liver S9 at 10 uM after 60 mins by UPLC analysis; format: ADME, subcellular, Liver S9 fraction; conditions: read-out: CLH(app)
Method in brief: (§2)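 Pooled human liver S9 (1 mg/mL) with 1 mM NADPH and 10 μM compound in sodium phosphate buffer (0.20 M phosphate, 0.15 M NaCl, pH 7.4), 37 °C for 60 min. Six time points quenched in acetonitrile with internal standard, analysed by UPLC-MRM. Half-life taken from first-order rate constant; CLint scaled with 45 mg protein/g liver and 20 g liver/kg. Run in duplicate.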

Enterococcus faecium [5] = test: Inhibition of transcription in Enterococcus faecium NCTC 7171 assessed as decrease in [5,6-3H]-uridine incorporation into RNA at 8 ug/ml after 120 mins by liquid scintillation counting analysis; format: functional, organism-based
Method in brief: (§3)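 E. faecium NCTC 7171 grown in brain-heart infusion at 37 °C to early-log phase. Tritiated precursor (1 uCi/mL) added and incubated 5 min; compound then added at 8 μg/mL with DMSO negative control, followed by 2 h growth. Samples taken every 20 min, precipitated in 20% ice-cold TCA, filtered, washed with TCA and ethanol, and scintillation-counted in duplicate. Value reported at 120 min.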

Escherichia coli = test: Effect on beta-galactosidase reporter gene translation in Escherichia coli S30 extract by transcription/translation assay; format: functional
Enterococcus faecium [6] = test: Antibacterial activity against copper, erythromycin, teracycline-resistant and vancomycin and teicoplanin-sensitive Enterococcus faecium ATCC BAA2127 assessed as bacterial growth inhibition after 16-20 hrs by broth microdilution method; format: functional; method in brief: as §1
Enterococcus faecium [7] = test: Antibacterial activity against vancomycin-susceptible Enterococcus faecium 119-39A assessed as bacterial growth inhibition after 16-20 hrs by broth microdilution method; format: functional; method in brief: as §1
Enterococcus faecium [8] = test: Inhibition of DNA replication in Enterococcus faecium NCTC 7171 assessed as decrease in [methyl-3H]-thymidine incorporation into DNA at 8 ug/ml after 120 mins by liquid scintillation counting analysis; format: functional, organism-based; method in brief: as §3
Enterococcus faecium [9] = test: microbe, parasite or virus in culture; conditions: NCTC 7171
Enterococcus faecium [10] = test: Inhibition of peptidoglycan synthesis in Enterococcus faecium NCTC 7171 assessed as decrease in D-[2,3-3H]-alanine incorporation at 8 ug/ml after 120 mins by liquid scintillation counting analysis; format: functional, organism-based; method in brief: as §3
Liver = test: Half life in human liver S9 at 10 uM after 60 mins by UPLC analysis; format: ADME, subcellular, Liver S9 fraction; conditions: s9, 1 h; method in brief: as §2
[11] = Induction of hemolysis in RBC (unknown origin) at 64 ug/ml; conditions: erythrocytes
Enterococcus faecium [12] = test: Inhibition of translation in Enterococcus faecium NCTC 7171 assessed as decrease in L-[4,5-3H]-leucine incorporation into protein at 8 ug/ml after 120 mins by liquid scintillation counting analysis; format: functional, organism-based; method in brief: as §3
Plasma = test: Plasma protein binding in human at 10 uM by rapid equilibrium dialysis method; format: ADME, cell-free
Method in brief: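 Human plasma centrifuged to clear particulates, spiked with compound to final 10 μM in 0.1% DMSO. Dialysed against 0.1 M sodium phosphate buffer, pH 7.4, at 37 °C overnight with shaking in a rapid equilibrium dialysis device. Buffer and plasma sides extracted with acetonitrile containing internal standard and analysed by UPLC-MRM. Binding calculated as (Cp−Cf)/Cp×100.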

Pseudomonas aeruginosa = test: Antibacterial activity against Pseudomonas aeruginosa ATCC 27853 assessed as bacterial growth inhibition after 16-20 hrs by broth microdilution method; format: functional, organism-based
Method in brief: (§4)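 CLSI broth microdilution in cation-adjusted Mueller Hinton II broth, run in triplicate. Cultures grown to OD600 about 0.60-0.80, diluted 100-fold, final inoculum 5×10^5 CFU/mL. Compounds diluted from 5 mg/mL DMSO stocks; final 2% (v/v) DMSO plus 0.25% (v/v) glacial acetic acid. Plates incubated at 35 °C for 16-20 h before reading the MIC.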

Enterococcus faecium [13] = test: Antibacterial activity against Enterococcus faecium C9 assessed as bacterial growth inhibition after 16-20 hrs by broth microdilution method; format: functional; method in brief: as §1
Staphylococcus aureus [14] = test: Inhibition of Staphylococcus aureus PBP2a up to 100 ug/ml by BIOCILLIN FL based fluorescence analysis
Method in brief: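 Recombinant purified PBP2a (final 2 μM) preincubated with inhibitor in 25 mM Hepes, 1 M NaCl, pH 7.0, 37 °C, 10 min. BOCILLIN FL (final 20 μM) then added for 10 min at 37 °C. Samples boiled in SDS buffer and run on 12% SDS-PAGE. Fluorescent bands scanned and quantified against a no-inhibitor control.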

Staphylococcus aureus [15] = test: Antibacterial activity against Staphylococcus aureus ATCC 29213 assessed as bacterial growth inhibition after 16-20 hrs by broth microdilution method; format: functional, organism-based; method in brief: as §4
Klebsiella pneumoniae = test: Antibacterial activity against Klebsiella pneumoniae ATCC 700603 assessed as bacterial growth inhibition after 16-20 hrs by broth microdilution method; format: functional, organism-based; method in brief: as §4
Acinetobacter baumannii = test: Antibacterial activity against Acinetobacter baumannii ATCC 17961 assessed as bacterial growth inhibition after 16-20 hrs by broth microdilution method; format: functional, organism-based; method in brief: as §4
Enterobacter sp. = test: Antibacterial activity against Enterobacter sp. assessed as bacterial growth inhibition after 16-20 hrs by broth microdilution method; format: functional, organism-based; method in brief: as §4
BL21-DE3 = test: Inhibition of Enterococcus faecium D63r PBP5fm expressed in Escherichia coli BL21 (DE3) cells up to 100 ug/ml after 10 to 20 mins by BIOCILLIN FL-based fluorescence assay
Method in brief: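 Recombinant PBP5fm lacking the signal peptide, expressed in E. coli BL21(DE3) and purified by anion-exchange then chelating chromatography. Enzyme (40 μM) preincubated with inhibitor in 25 mM Hepes, 1 M NaCl, pH 7.0 at 37 °C for 20 min. BOCILLIN FL (30 μM) then added for a further 20 min. Bands resolved on 12% SDS-PAGE and fluorescence quantified against a no-inhibitor control.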

CN[C@H](CC(C)C)C(=O)N[C@H]1C(=O)N[C@@H](CC(N)=O)C(=O)N[C@H]2C(=O)N[C@H]3C(=O)N[C@H](C(=O)N[C@H](C(=O)O)c4cc(O)cc(O)c4-c4cc3ccc4O)[C@H](O)c3ccc(c(Cl)c3)Oc3cc2cc(c3O[C@@H]2O[C@H](CO)[C@@H](O)[C@H](O)[C@H]2O[C@H]2C[C@](C)(N)[C@H](O)[C@H](C)O2)Oc2ccc(cc2Cl)[C@H]1O [VANCOMYCIN]
MIC (Enterococcus faecium [1]): 64 µg/mL (≈ 44.2 µM)
MIC (Enterococcus faecium [2]): 16 µg/mL (≈ 11 µM)
MIC (Enterococcus faecium [3]): 64 µg/mL (≈ 44.2 µM)

CC1=C(C(N)=O)C(c2ccc(N(C)C)cc2)n2nc(SCc3ccccc3)nc2N1 (centres undefined)
CLint scaled at 10 µM [4]: < 10.4 mL/min/kg
inhibition (Enterococcus faecium [5]): inactive
Activity (Escherichia coli): inactive
MIC (Enterococcus faecium [6]): 4 µg/mL (≈ 9.51 µM)
MIC (Enterococcus faecium [7]): 4 µg/mL (≈ 9.51 µM)
inhibition (Enterococcus faecium [8]): inactive
MBC (Enterococcus faecium [9]): 32 µg/mL (≈ 76.1 µM)
MIC (Enterococcus faecium [9]): 4 µg/mL (≈ 9.51 µM)
MIC (Enterococcus faecium [2]): 4 µg/mL (≈ 9.51 µM)
inhibition (Enterococcus faecium [10]): Active
t1/2 (Liver): > 1 h
Activity [11]: 2%
inhibition (Enterococcus faecium [12]): inactive
PPB (Plasma): 97.6%
MIC (Enterococcus faecium [3]): 16 µg/mL (≈ 38 µM)

CC1=C(C(N)=O)C(c2ccc(N(C)C)cc2)n2nc(SCc3ccc([N+](=O)[O-])cc3)nc2N1 (centres undefined)
CLint scaled at 10 µM [4]: < 10.4 mL/min/kg
MIC (Enterococcus faecium [6]): 32 µg/mL (≈ 68.7 µM)
MIC (Enterococcus faecium [7]): 16 µg/mL (≈ 34.4 µM)
MBC (Enterococcus faecium [9]): 16 µg/mL (≈ 34.4 µM)
MIC (Enterococcus faecium [9]): 4 µg/mL (≈ 8.59 µM)
MIC (Enterococcus faecium [2]): 8 µg/mL (≈ 17.2 µM)
t1/2 (Liver): > 1 h
Activity [11]: 23%

CC1=C(C(N)=O)C(c2ccc(OC(C)C)cc2)n2nc(SCc3ccccc3)nc2N1 (centres undefined)
CLint scaled at 10 µM [4]: 10.9 mL/min/kg
MIC (Enterococcus faecium [6]): 16 µg/mL (≈ 36.7 µM)
MIC (Enterococcus faecium [9]): 4 µg/mL (≈ 9.18 µM)
MIC (Enterococcus faecium [2]): 8 µg/mL (≈ 18.4 µM)
t1/2 (Liver): 0.95 h
Activity [11]: < 1%
MIC (Enterococcus faecium [3]): 32 µg/mL (≈ 73.5 µM)

CC1=C(C(N)=O)C(c2ccc(C(C)C)cc2)n2nc(SCc3ccccc3)nc2N1 (centres undefined)
inhibition (Pseudomonas aeruginosa): inactive
CLint scaled at 10 µM [4]: 11.1 mL/min/kg
MIC (Enterococcus faecium [13]): 16 µg/mL (≈ 38.1 µM)
MIC (Enterococcus faecium [6]): 4 µg/mL (≈ 9.53 µM)
MIC (Enterococcus faecium [7]): 4 µg/mL (≈ 9.53 µM)
inhibition (Staphylococcus aureus [14]): inactive
MBC (Enterococcus faecium [9]): 32 µg/mL (≈ 76.3 µM)
MIC (Enterococcus faecium [9]): 8 µg/mL (≈ 19.1 µM)
inhibition (Staphylococcus aureus [15]): inactive
MIC (Enterococcus faecium [1]): 16 µg/mL (≈ 38.1 µM)
t1/2 (Liver): 0.933 h
inhibition (Klebsiella pneumoniae): inactive
Activity [11]: 22%
inhibition (Acinetobacter baumannii): inactive
inhibition (Enterobacter sp.): inactive
PPB (Plasma): 98.7%
MIC (Enterococcus faecium [3]): 16 µg/mL (≈ 38.1 µM)
inhibition (BL21-DE3): inactive

CC1=C(C(N)=O)C(c2ccc(N(C)C)cc2)n2nc(SCc3ccc(C#N)cc3)nc2N1 (centres undefined)
CLint scaled at 10 µM [4]: < 10.4 mL/min/kg
MIC (Enterococcus faecium [13]): 4 µg/mL (≈ 8.98 µM)
MIC (Enterococcus faecium [7]): 8 µg/mL (≈ 18 µM)
inhibition (Staphylococcus aureus [14]): inactive
MBC (Enterococcus faecium [9]): 16 µg/mL (≈ 35.9 µM)
MIC (Enterococcus faecium [1]): 4 µg/mL (≈ 8.98 µM)
MIC (Enterococcus faecium [2]): 8 µg/mL (≈ 18 µM)
t1/2 (Liver): > 1 h
Activity [11]: 1%
PPB (Plasma): 96.8%
MIC (Enterococcus faecium [3]): 16 µg/mL (≈ 35.9 µM)
inhibition (BL21-DE3): inactive

CCSc1ccc(C2C(C(N)=O)=C(C)Nc3nc(SCc4ccccc4)nn32)cc1 (centres undefined)
CLint scaled at 10 µM [4]: < 10.4 mL/min/kg
MIC (Enterococcus faecium [6]): 16 µg/mL (≈ 36.6 µM)
MIC (Enterococcus faecium [7]): 8 µg/mL (≈ 18.3 µM)
MIC (Enterococcus faecium [9]): 4 µg/mL (≈ 9.14 µM)
t1/2 (Liver): > 1 h
Activity [11]: 46%
